For orientation: IC50 means the concentration that gives 50% inhibition.

The source made the active and inactive calls. No cut-off for these calls is given here.

Test [1] concerns K562. Nature of the test: Cytotoxicity against human K562 cells assessed as cell growth inhibition after 48 hrs by MTT assay. Format: functional, cell-based. The conditions noted are these: K562, 48 h. The method, boiled down: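 Suspension cells seeded at 5000/well (HL-60 in IMDM, K562 in RPMI, both with 10% FBS) and treated. MTT then added for 4 h at 37 °C; plates centrifuged at 3000 rpm for 30 min, medium removed, DMSO added, OD570 read. IC50 taken as concentration giving 50% growth inhibition; triplicate.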

The next test has as its system ECa-109 cell line. Nature of the test: Cytotoxicity against human ECA109 cells assessed as cell growth inhibition after 48 hrs by MTT assay. It is filed as functional, cell-based. Particulars: ECa-109, 48 h. The method, boiled down: (§1)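 Adherent cells seeded at 5000/well, left 16−24 h, then exposed 48 h at 37 °C, 5% CO2 in RPMI with 10% FBS. Medium refreshed, MTT added for 4 h at 37 °C, medium removed, formazan dissolved in DMSO, OD570 read. IC50 taken as concentration inhibiting growth by 50%; triplicate.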
In general terms: Tetrazolium assays rely on reduction of a dye to a coloured formazan, in cell work by metabolically active cells.

In another test the test system is A549. As to the kind of experiment: Cytotoxicity against human A549 cells assessed as cell growth inhibition after 48 hrs by MTT assay. It is filed as functional, cell-based. The conditions noted are these: A549, 48 h. The method in brief: as §1
The subject of test [2] is K562. As to the kind of experiment: Induction of apoptosis in human K562 cells assessed as viable cells at 0.4 uM after 48 hrs by Annexin V-FITC/propidium iodide-staining based flow cytometric analysis (reference value: 95.75 to 96.56%). It is filed as functional. Particulars: K562, 48 h, read-out: Activity. The method in brief: (§2)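 K562 seeded at 4 × 10^5 cells/well, 12 h, then exposed 48 h. Cells washed in ice-cold PBS, suspended in binding buffer, stained with annexin V-FITC and PI for 15 min at room temperature in the dark, and read by flow cytometry within 1 h. Cells counted as early/late apoptotic as % of total; n = 3.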
A general note: Flow cytometry measures light scatter and fluorescence of single cells or particles in a stream.

The subject of test [3] is K562. Nature of the test: Induction of apoptosis in human K562 cells assessed as late apoptotic cells at 0.4 uM after 48 hrs by Annexin V-FITC/propidium iodide-staining based flow cytometric analysis (reference value: 2.25 to 2.67%). It is filed as functional. The method, boiled down:
as §2

Test [4] relates to K562. Nature of the test: Induction of apoptosis in human K562 cells assessed as necrotic cells at 0.4 uM after 48 hrs by Annexin V-FITC/propidium iodide-staining based flow cytometric analysis (reference value: 0.13 to 0.27%). It is filed as functional. The method in brief:
as §2

Test [5] has as its system K562. As to the kind of experiment: Induction of apoptosis in human K562 cells assessed as viable cells at 0.8 uM after 48 hrs by Annexin V-FITC/propidium iodide-staining based flow cytometric analysis (reference value: 95.75 to 96.56%). It is filed as functional. Particulars: K562, 48 h, read-out: Activity. The method, boiled down:
as §2

Test [6] has as its system K562. As to the kind of experiment: Induction of apoptosis in human K562 cells assessed as early apoptotic cells at 0.8 uM after 48 hrs by Annexin V-FITC/propidium iodide-staining based flow cytometric analysis (reference value: 0.92 to 1.45%). Format: functional. The method in brief:
as §2

The subject of test [7] is K562. Nature of the test: Induction of apoptosis in human K562 cells assessed as viable cells at 1.2 uM after 48 hrs by Annexin V-FITC/propidium iodide-staining based flow cytometric analysis (reference value: 95.75 to 96.56%). It is filed as functional. Particulars: K562, 48 h, read-out: Activity. The method in brief: as §2
Test [8] concerns K562. As to the kind of experiment: Induction of apoptosis in human K562 cells assessed as early apoptotic cells at 1.2 uM after 48 hrs by Annexin V-FITC/propidium iodide-staining based flow cytometric analysis (reference value: 0.92 to 1.45%). It is filed as functional. The method, boiled down: as §2
The subject of test [9] is K562. As to the kind of experiment: Induction of apoptosis in human K562 cells assessed as necrotic cells at 1.2 uM after 48 hrs by Annexin V-FITC/propidium iodide-staining based flow cytometric analysis (reference value: 0.13 to 0.27%). Format: functional. The method, boiled down:
as §2

The test system of test [10] is K562. As to the kind of experiment: Induction of ROS generation in human K562 cells at 0.5 uM after 48 hrs by DCFH-DA probe based flow cytometric analysis relative to control. Format: functional. The method in brief: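 K562 seeded at 4 × 10^5 cells/well, 12 h, then treated 48 h. Washed cells loaded with DCFH-DA in FBS-free medium at 37 °C for 30 min, rinsed, read by flow cytometry. ROSup was the positive control; mean ± SD, n = 3.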

Test [11] concerns K562. Nature of the test: Decrease in mitochondrial membrane potential in human K562 cells after 48 hrs by JC-1 staining based flow cytometry. Format: functional, cell-based. The method, boiled down: (§3)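 K562 seeded at 4 × 10^5 cells/well, after 12 h treated 48 h. Cells washed in ice-cold PBS, loaded with JC-1 ([…]) at 37 °C for 15 min, rinsed, and analysed by flow cytometry (% cells with red aggregates) and fluorescence microscopy (red aggregates vs green monomers).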

Test [12] concerns K562. Nature of the test: Induction of mitochondrial membrane depolarization in human K562 cells assessed as cells with mitochondrial membrane potential loss at 1 uM after 48 hrs by JC-1 staining based flow cytometric analysis (reference value: 1.89 to 2.23%). Format: functional.
Test [13] concerns K562. Nature of the test: Induction of mitochondrial membrane depolarization in human K562 cells assessed as cells with intact mitochondrial membrane potential at 2 uM after 48 hrs by JC-1 staining based flow cytometric analysis (reference value: 97.63 to 97.67%). It is filed as functional. The method in brief:
as §3

For test [14], the system named is K562. As to the kind of experiment: Induction of mitochondrial membrane depolarization in human K562 cells assessed as cells with mitochondrial membrane potential loss at 2 uM after 48 hrs by JC-1 staining based flow cytometric analysis (reference value: 1.89 to 2.23%). It is filed as functional.
For test [15], the system named is K562. Nature of the test: Induction of mitochondrial membrane depolarization in human K562 cells assessed as cells with intact mitochondrial membrane potential at 4 uM after 48 hrs by JC-1 staining based flow cytometric analysis (reference value: 97.63 to 97.67%). It is filed as functional.
Test [16] relates to K562. Nature of the test: Induction of apoptosis in human K562 cells assessed as caspase-9 activation at 4 uM after 48 hrs by Western blot analysis relative to control. Format: functional. The method, boiled down:
(§4)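 K562 treated 48 h, then lysed on ice for 30 min; cytosolic and mitochondrial fractions isolated by kit where needed, protein measured by BCA. 60 μg/lane run on SDS-PAGE, transferred to PVDF, blocked in 5% milk/TBST for 4 h. Probed for cytochrome c, caspase-9, caspase-3 (total/cleaved), PARP; alkaline phosphatase secondary.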

In test [17] the test system is K562. As to the kind of experiment: Induction of apoptosis in human K562 cells assessed as caspase-3 activation at 4 uM after 48 hrs by Western blot analysis relative to control. Format: functional. The method in brief: as §4
(In western blotting, separated proteins are transferred to a membrane and probed.)

The subject of test [18] is K562. As to the kind of experiment: Antitumor activity against CM-Dil-labeled human K562 cells xenografted in wild-type zebrafish embryos assessed as reduction in cell migration at 1 to 2 ug/ml measured after 48 hrs by confocal microscopic analysis. It is filed as functional, cell-based. The method in brief: (§5)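 K562 cells labelled with CM-Dil, suspended in FBS-free medium at (1 × 107)/mL and microinjected into wild-type zebrafish embryos kept at 28 °C in embryonic medium. After 4 h, embryos with the same injection spot were pooled at 15−20 per well and exposed to compound; Taxol served as positive control. At 48 h, confocal imaging gave fluorescent area (migration) and fluorescence intensity (cell number); n = 15.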

Test [19] has as its system K562. As to the kind of experiment: Antitumor activity against CM-Dil-labeled human K562 cells xenografted in wild-type zebrafish embryos assessed as tumor growth inhibition at 1 to 10 ug/ml measured after 48 hrs by confocal microscopic analysis. Format: functional, cell-based. The method, boiled down:
as §5

Test [20] deals with K562. Nature of the test: Induction of apoptosis in human K562 cells assessed as decrease in cytochrome c level in mitochondria up to 4 uM after 48 hrs by Western blot analysis. Format: functional, cell-based. The method in brief: as §4
Test [21] has as its system K562. As to the kind of experiment: Induction of apoptosis in human K562 cells assessed as increase in cytosolic cytochrome c level up to 4 uM after 48 hrs by Western blot analysis. Format: functional, cell-based. The method in brief:
as §4

The subject of test [22] is K562. As to the kind of experiment: Induction of apoptosis in human K562 cells after 48 hrs by Annexin V-FITC/propidium iodide-staining based flow cytometric analysis. It is filed as functional, cell-based. The method in brief:
as §2

In the case of `C=C(C)[C@@H]1CC[C@]2(COC(=O)CCCC[P+](c3ccccc3)(c3ccccc3)c3ccccc3)CC[C@]3(C)[C@H](CC[C@@H]4[C@@]5(C)CC[C@H](O)C(C)(C)[C@@H]5CC[C@]43C)[C@@H]12.[Br-]`, the IC50 in the test on K562 [1] came out at 0.57 µM; in the test with ECa-109 cell line, 0.78 µM; in the test with A549 it was 0.61 µM. Moreover, the viability at 0.4 µM with K562 [2] stood at 88.1%. For the same compound, the Activity in the test on K562 [3] is 4.67%; with K562 [4], 0.53%; in the test on K562 [6], 12.51%; with K562 [8] it was 12.03%; in the test with K562 [9] it was 4.41%; with K562 [10], 50%. Besides, the Activity entry in the test on K562 [11] is “Dose-dependent effect”; in the test with K562 [12], 6.47%; in the test on K562 [13] it was 82.54%; with K562 [14] it was 17.08%; in the test with K562 [15], 38.18%; in the test with K562 [22], “Dose-dependent effect”. In addition, the viability at 0.8 µM with K562 [5] was 63.2%. Moreover, the viability at 1.2 µM in the test with K562 [7] was determined as 45.3%. Also, the “fold change (FC)” value with K562 [16] came to 1.5; in the test on K562 [17], 2.1. Besides, the outcome with K562 [18], in the test on K562 [20] and in the test on K562 [21] was Active. For the same compound, in the test on K562 [19], the TGI result was “Active”.

Values taken from ChEMBL document CHEMBL4011654, “Mitochondria-Targeted Lupane Triterpenoid Derivatives and Their Selective Apoptosis-Inducing Anticancer Mechanisms” (J Med Chem, 2017).
